{
  "source": "ChEMBL document CHEMBL1124451",
  "about": "“[(1H-imidazol-1-yl)methyl]- and [(3-pyridinyl)methyl]pyrroles as thromboxane synthetase inhibitors” (J Med Chem, 1989)",
  "key": {"Homo sapiens [1]": {"species": "Homo sapiens", "test": "Relative potency to inhibit ADP-induced aggregation of human platelet rich plasma compared to that of dazoxiben, in vitro using pig aortal microsomes.", "type": "functional", "settings": "Aorta"}, "Homo sapiens [2]": {"species": "Homo sapiens", "test": "In vitro inhibition of ADP-induced aggregation of human platelet rich plasma in the presence of pig aortal microsomes.", "type": "functional", "settings": "Aorta", "summary_of_the_method": "(§1)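 Human citrated blood (0.38% citrate final), PRP by centrifugation at 200g, room temperature. Drug added to 1.0 mL PRP, 2 min at 37 °C with stirring (500 rpm), then pig aortal microsomes 3 min; microsome amount set by the dazoxiben standard. Aggregation induced by 5 μM ADP (final), read turbidimetrically.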"}, "[3]": {"biological_target": "T1, Thromboxane-A synthase (Homo sapiens) (UniProt P24557)", "T1 sequence (whole entry)": "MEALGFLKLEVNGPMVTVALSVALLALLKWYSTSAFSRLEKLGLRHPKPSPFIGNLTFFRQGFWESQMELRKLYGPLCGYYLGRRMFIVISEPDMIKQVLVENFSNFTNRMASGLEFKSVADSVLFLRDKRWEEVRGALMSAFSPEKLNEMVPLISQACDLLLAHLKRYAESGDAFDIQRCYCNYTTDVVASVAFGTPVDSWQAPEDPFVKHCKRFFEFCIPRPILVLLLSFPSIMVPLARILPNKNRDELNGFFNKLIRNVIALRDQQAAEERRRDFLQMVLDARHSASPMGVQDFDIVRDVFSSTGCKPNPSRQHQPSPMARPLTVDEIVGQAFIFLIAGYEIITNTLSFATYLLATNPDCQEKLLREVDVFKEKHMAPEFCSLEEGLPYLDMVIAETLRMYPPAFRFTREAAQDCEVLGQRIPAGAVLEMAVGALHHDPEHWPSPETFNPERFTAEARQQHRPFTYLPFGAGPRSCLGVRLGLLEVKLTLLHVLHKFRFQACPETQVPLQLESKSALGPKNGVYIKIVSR", "test": "Relative potency of thromboxane A2 synthetase as reduced ADP-induced aggregation of human platelet rich plasma compared to dazoxiben", "type": "functional, cell-free"}, "Mus musculus [4]": {"tested_on": "Mus musculus", "test": "Activity at 10 mg/kg […] against mortality in a pulmonary thromboembolism model in mice (10 animals) at -5h following oral administration", "type": "functional", "summary_of_the_method": "(§2)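 Male Swiss-Webster mice (22-26 g), 10 per group (one group of 9); test material given po in 0.2 mL CMC at -1, -3, -5 or -18 h before challenge. At hour 0, collagen extract plus epinephrine hydrochloride given iv via tail vein in 0.9% saline. The collagen amount was titrated per lot to 90-100% mortality in vehicle controls. Readout: % surviving at 24 h.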"}, "Mus musculus [5]": {"tested_on": "Mus musculus", "test": "Activity at 10 mg/kg […] against mortality in a pulmonary thromboembolism model in mice (10 animals) at -18h following oral administration", "type": "functional", "summary_of_the_method": "as §2"}, "Mus musculus [6]": {"tested_on": "Mus musculus", "test": "Activity at 10 mg/kg given intravenously against mortality in a pulmonary thromboembolism model in mice (10 animals) at -1h", "type": "functional", "settings": "route intravenous", "summary_of_the_method": "(§3)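 Male Swiss-Webster mice (22-26 g); test material given iv in 0.2 mL CMC before challenge (mostly at -3 h, one group at -1 h). At hour 0, collagen extract plus epinephrine hydrochloride given iv in 0.2 mL 0.9% saline via tail vein. The collagen amount was set per lot as the minimum giving 90-100% mortality in CMC-vehicle controls. Readout: % surviving at 24 h.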"}, "Mus musculus [7]": {"tested_on": "Mus musculus", "test": "Activity at 25 mg/kg given intravenously against mortality in a pulmonary thromboembolism model in mice (9 animals) at -3h", "type": "functional", "settings": "route intravenous", "summary_of_the_method": "as §3"}, "Mus musculus [8]": {"tested_on": "Mus musculus", "test": "Activity at 10 mg/kg […] against mortality in a pulmonary thromboembolism model in mice (10 animals) at -7h following oral administration", "type": "functional"}, "Mus musculus [9]": {"tested_on": "Mus musculus", "test": "Activity at 10 mg/kg […] against mortality in a pulmonary thromboembolism model in mice (10 animals) at -1h following oral administration", "type": "functional", "summary_of_the_method": "as §2"}, "Mus musculus [10]": {"tested_on": "Mus musculus", "test": "Activity at 10 mg/kg […] against mortality in a pulmonary thromboembolism model in mice (10 animals) at -3h following oral administration", "type": "functional", "summary_of_the_method": "as §2"}, "Homo sapiens [11]": {"species": "Homo sapiens", "test": "In vitro inhibition of ADP-induced aggregation of human platelet rich plasma in the presence of pig aortal microsomes", "type": "functional", "settings": "Aorta", "summary_of_the_method": "as §1"}, "Homo sapiens [12]": {"species": "Homo sapiens", "test": "Relative potency to inhibit ADP-induced aggregation of human platelet rich plasma compared to that of dazoxiben, in vitro using pig aortal microsomes", "type": "functional", "settings": "Aorta"}, "Rattus norvegicus": {"tested_on": "Rattus norvegicus", "test": "Effect of perorally administered compound on systolic blood pressure and proteinuria was studied with a 5/6 renal ablated rat as a model of progressive injury", "type": "functional, Artery", "summary_of_the_method": "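Male Munich Wistar rats (200-270 g) with 5/6 renal ablation were dosed in drinking water from 1 week post-surgery at 68, 205 or 410 mg/kg/day; controls received water. Conscious systolic pressure measured weekly by tail cuff. 24-h urinary protein measured every 2 weeks by the sulfosalicylic acid method.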"}, "Mus musculus [13]": {"tested_on": "Mus musculus", "test": "Activity at 10 mg/kg […] against mortality in a pulmonary thromboembolism model in mice (9 animals) at -3h following oral administration", "type": "functional", "summary_of_the_method": "as §2"}},
  "data": [
    {"smiles": "CCOC(=O)/C=C\\c1ccc(Cn2ccnc2)n1C", "values": [
      {"measurement": "Relative potency", "setting": "Homo sapiens [1]", "result": 0.25},
      {"measurement": "IC50", "setting": "Homo sapiens [2]", "result": 8.9, "unit": "µM"}
    ]},
    {"smiles": "CCOC(=O)/C(C)=C\\c1cc(Cc2cccnc2)n(C(C)(C)C)c1", "values": [
      {"measurement": "Relative potency", "setting": "Homo sapiens [1]", "result": 0.59},
      {"measurement": "IC50", "setting": "Homo sapiens [2]", "result": 3.2, "unit": "µM"}
    ]},
    {"smiles": "CCOC(=O)/C(C)=C/c1cc(Cn2ccnc2)n(C)c1", "values": [
      {"measurement": "Relative potency", "setting": "Homo sapiens [1]", "result": 1.1},
      {"measurement": "IC50", "setting": "Homo sapiens [2]", "result": 1.8, "unit": "µM"}
    ]},
    {"smiles": "Cn1cc(/C=C/C(=O)O)cc1Cn1ccnc1", "values": [
      {"measurement": "Relative potency", "setting": "[3]", "result": 0.62}
    ]},
    {"smiles": "CCOC(=O)/C(C)=C\\c1ccc(Cc2cccnc2)n1-c1ccccc1", "values": [
      {"measurement": "Relative potency", "setting": "Homo sapiens [1]", "result": 0.01},
      {"measurement": "IC50", "setting": "Homo sapiens [2]", "result": 180, "unit": "µM"}
    ]},
    {"smiles": "CCOC(=O)/C=C/c1cc(Cn2ccnc2)n(C)c1", "values": [
      {"measurement": "Relative potency", "setting": "Homo sapiens [1]", "result": 1.2},
      {"measurement": "IC50", "setting": "Homo sapiens [2]", "result": 1.8, "unit": "µM"}
    ]},
    {"smiles": "O=C(O)c1ccc(OCCn2ccnc2)cc1", "note": "[DAZOXIBEN]", "values": [
      {"measurement": "survival at 10 mg/kg", "setting": "Mus musculus [4]", "result": 20, "unit": "%"},
      {"measurement": "survival at 10 mg/kg", "setting": "Mus musculus [5]", "result": 10, "unit": "%"},
      {"measurement": "survival at 10 mg/kg", "setting": "Mus musculus [6]", "result": 30, "unit": "%"},
      {"measurement": "survival at 25 mg/kg", "setting": "Mus musculus [7]", "result": 67, "unit": "%"},
      {"measurement": "survival at 10 mg/kg", "setting": "Mus musculus [8]", "result": 20, "unit": "%"},
      {"measurement": "survival at 10 mg/kg", "setting": "Mus musculus [9]", "result": 50, "unit": "%"},
      {"measurement": "IC50", "setting": "Homo sapiens [2]", "result": 2.28, "unit": "µM"},
      {"measurement": "survival at 10 mg/kg", "setting": "Mus musculus [10]", "result": 40, "unit": "%"}
    ]},
    {"smiles": "CCOC(=O)/C(C)=C\\c1ccc(Cn2ccnc2)n1C", "values": [
      {"measurement": "IC50", "setting": "Homo sapiens [11]", "result": 26, "unit": "µM"},
      {"measurement": "Relative potency", "setting": "Homo sapiens [12]", "result": 0.08}
    ]},
    {"smiles": "CCOC(=O)[C@H](CCc1ccccc1)N[C@@H](C)C(=O)N1CCC[C@H]1C(=O)O", "values": [
      {"measurement": "ED", "setting": "Rattus norvegicus", "result": 4, "unit": "mg/kg"}
    ]},
    {"smiles": "C/C(=C\\c1ccc(Cn2ccnc2)[nH]1)C(=O)O", "values": [
      {"measurement": "Relative potency", "setting": "[3]", "result": 0.24}
    ]},
    {"smiles": "C/C(=C/c1ccc(Cc2cccnc2)n1CC(C)(C)C)C(=O)O", "values": [
      {"measurement": "Relative potency", "setting": "[3]", "result": 0.24}
    ]},
    {"smiles": "CCOC(=O)/C(C)=C\\c1ccc(Cc2cccnc2)n1CC(C)(C)C", "values": [
      {"measurement": "Relative potency", "setting": "Homo sapiens [1]", "result": 0.03},
      {"measurement": "IC50", "setting": "Homo sapiens [2]", "result": 57, "unit": "µM"}
    ]},
    {"smiles": "Cc1c(Cn2ccnc2)c2ccccc2n1CCC(=O)O", "note": "[DAZMEGREL]", "values": [
      {"measurement": "survival at 10 mg/kg", "setting": "Mus musculus [4]", "result": 20, "unit": "%"},
      {"measurement": "survival at 10 mg/kg", "setting": "Mus musculus [5]", "result": 10, "unit": "%"},
      {"measurement": "survival at 10 mg/kg", "setting": "Mus musculus [13]", "result": 11, "unit": "%"},
      {"measurement": "Relative potency", "setting": "Homo sapiens [1]", "result": 1},
      {"measurement": "survival at 10 mg/kg", "setting": "Mus musculus [8]", "result": 0, "unit": "%"},
      {"measurement": "survival at 10 mg/kg", "setting": "Mus musculus [9]", "result": 20, "unit": "%"},
      {"measurement": "IC50", "setting": "Homo sapiens [2]", "result": 1.9, "unit": "µM"}
    ]},
    {"smiles": "CCOC(=O)/C(C)=C\\c1ccc(Cn2ccnc2)[nH]1", "values": [
      {"measurement": "Relative potency", "setting": "Homo sapiens [1]", "result": 0.31},
      {"measurement": "IC50", "setting": "Homo sapiens [2]", "result": 8.1, "unit": "µM"}
    ]}
  ]
}
